Assay results taken from ChEMBL document CHEMBL1782055, “2,3-dideoxy hex-2-enopyranosid-4-uloses as promising new anti-tubercular agents: design, synthesis, biological evaluation and SAR studies” (Eur J Med Chem, 2011).
In brackets after ≈: the same amount, converted by molar mass. Activity calls are given as the source filed them. No cut-off for these calls is given here.

How the values were obtained:
[1] = system: Mycobacterium tuberculosis; assay: Antitubercular activity against Mycobacterium tuberculosis H37Rv at 50 ug/mL after 24 hrs by BACTEC radiometric susceptibility assay; format: functional, organism-based
[2] = system: Mycobacterium tuberculosis; assay: Antitubercular activity against Mycobacterium tuberculosis H37Rv after 24 hrs by BACTEC radiometric susceptibility assay; format: functional
How it was run: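 BACTEC radiometric assay in 7H12 (12B) medium with 14C-palmitic acid as substrate; 14CO2 output read daily as Growth Index (GI) at 37 °C ± 1 °C. H37Rv inoculum grown in 12B vial to GI around 300. Compounds dissolved in DMSO. Control vial held 1:100 diluted bacterial suspension. Reading continued until control GI reached 30 or more. Daily change in GI compared with control to set susceptibility and MIC.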

[3] = Selectivity index, ratio of CC50 for african green monkey Vero cells to MIC for Mycobacterium tuberculosis H37Rv; format: functional
[4] = Cytotoxicity against african green monkey Vero cells after 24 hrs by resazurin assay; format: cell-based; details: chlorocebus sabaeus
How it was run: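 Vero cells (ATCC CCL-81) seeded overnight at 1 × 10⁴–[…] cells/well in RPMI with 10% heat-inactivated FBS, 37 °C, 5% CO2. Exposed in triplicate to serial dilutions, 100 to 1.56 µg/mL. Resazurin (0.1%) added for 4–5 h. Read visually (purple to pink or colourless) and by fluorescence, excitation 530 nm, emission 590 nm.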

[5] = system: Mycobacterium tuberculosis; assay: Antitubercular activity against Mycobacterium tuberculosis H37Rv infected in mouse J774A.1 cells assessed as growth index at MIC after 8 days by BACTEC radiometric susceptibility assay; format: functional
How it was run: (§1)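 J774A.1 murine macrophages infected with H37Rv (grown in 7H9 with BSA, dextrose, catalase, washed in serum-free RPMI) at MOI 1:20 for 6 h, 37 °C, 5% CO2. Seeded in triplicate, 5 × 10⁵ cells/well. Daily medium change with complete RPMI containing compound at 1× or 2× MIC. Cells lysed with 0.05% SDS on day 0 and day 6. Lysates inoculated into BACTEC vials, GI followed over 8 days.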

[6] = system: Mycobacterium tuberculosis; assay: Antitubercular activity against Mycobacterium tuberculosis H37Rv infected in mouse J774A.1 cells assessed as growth index at 2 times MIC after 8 days by BACTEC radiometric susceptibility assay; format: functional; how it was run: as §1
[7] = system: Mycobacterium tuberculosis; assay: Antitubercular activity against drug-sensitive Mycobacterium tuberculosis 2280 after 24 hrs by BACTEC radiometric susceptibility assay; format: functional; details: Mycobacterium tuberculosis, 2280, 24 h
[8] = system: Mycobacterium tuberculosis; assay: Antitubercular activity against Mycobacterium tuberculosis H37Rv at 25 ug/mL after 24 hrs by BACTEC radiometric susceptibility assay; format: functional, organism-based

Structure (SMILES)	MIC [2] [µg/mL]	also measured
CC(=O)OCC1=C[C@@H](OCCC(C)C)O[C@H](COC(=O)C(C)(C)C)C1=O		Activity [1]: inactive
CC(=O)OC[C@H]1O[C@H](OC(C)C)C=CC1=O	3.12 (≈ 13.7 µM)	Selectivity Index [3]: 7.6; CC50 at 24 h [4]: 104 µM
CC(C)CCO[C@@H]1C=C(CO)C(=O)[C@@H](COC(=O)C(C)(C)C)O1	25 (≈ 76.1 µM)	
CC(C)O[C@@H]1C=C(CO)C(=O)[C@@H](COC(=O)C(C)(C)C)O1	25 (≈ 83.2 µM)	
COc1ccc(O[C@@H]2C=CC(=O)[C@@H](COC(=O)C(C)(C)C)O2)cc1	6.25 (≈ 18.7 µM)	
CCCCO[C@@H]1C=CC(=O)[C@@H](COC(=O)C(C)(C)C)O1	3.12 (≈ 11 µM)	Selectivity Index [3]: 3.85; CC50 at 24 h [4]: 42.5 µM
CCCCCCCCCCO[C@@H]1C=CC(=O)[C@@H](CO)O1	12.5 (≈ 44 µM)	
CO[C@@H]1C=CC(=O)[C@@H](CO)O1	25 (≈ 158 µM)	
CC(C)CCO[C@@H]1C=CC(=O)[C@@H](CO)O1	6.25 (≈ 29.2 µM)	
CC(=O)OC[C@H]1O[C@H](OCCC(C)C)C=C([C@H](O)c2ccc([N+](=O)[O-])cc2[N+](=O)[O-])C1=O	6.25 (≈ 13.8 µM)	
CC(=O)OC[C@H]1O[C@H](OCCC(C)C)C=CC1=O	0.78 (≈ 3.04 µM)	Selectivity Index [3]: 6.6; CC50 at 24 h [4]: 19.8 µM
Cc1ccc(S(=O)(=O)OC[C@H]2O[C@H](OC(C)C)C=CC2=O)cc1	3.12 (≈ 9.18 µM)	Selectivity Index [3]: 1.4; CC50 at 24 h [4]: 13.4 µM
CC(C)CCO[C@H]1O[C@H](COC(=O)C(C)(C)C)C(=O)[C@@H]2O[C@H]12	12.5 (≈ 39.8 µM)	
CCCCCCCCCCO[C@@H]1C=CC(=O)[C@@H](COC(=O)C(C)(C)C)O1	12.5 (≈ 33.9 µM)	
CO[C@H]1/C=C/O[C@@]2(C)Oc3c(C)c(O)c4c(O)c(c(/C=N/N5CCN(C)CC5)c(O)c4c3C2=O)NC(=O)/C(C)=C\C=C\[C@H](C)[C@H](O)[C@@H](C)[C@@H](O)[C@@H](C)[C@H](OC(C)=O)[C@@H]1C [RIFAMPIN]	2 (≈ 2.43 µM)	
O=C1C=C[C@@H](OCC2CC2)O[C@@H]1CO	25 (≈ 126 µM)	
CCCCCCCCCCO[C@@H]1C=C[C@H](O)[C@@H](CO)O1		Activity [1]: inactive
CC(C)CO[C@@H]1C=CC(=O)[C@@H](COC(=O)C(C)(C)C)O1	3.12 (≈ 11 µM)	Selectivity Index [3]: 2.56; CC50 at 24 h [4]: 28.2 µM
CC(C)O[C@@H]1C=CC(=O)[C@@H](CO)O1	25 (≈ 134 µM)	
CN[C@@H]1[C@H](O[C@H]2[C@H](O[C@H]3[C@H](O)[C@@H](O)[C@H](N=C(N)N)[C@@H](O)[C@@H]3N=C(N)N)O[C@@H](C)[C@]2(O)C=O)O[C@@H](CO)[C@H](O)[C@H]1O [STREPTOMYCIN]	6 (≈ 10.3 µM)	
CCCCCCCCCCO[C@@H]1C=CC(=O)[C@@H](COC(C)=O)O1	6.25 (≈ 19.1 µM)	
CC(C)CCO[C@@H]1C=CC(=O)[C@@H](CC#N)O1	12.5 (≈ 56 µM)	
CC(C)(C)C(=O)OC[C@H]1O[C@H](OCC2CC2)C=CC1=O	3.12 (≈ 11.1 µM)	Selectivity Index [3]: 6.96; CC50 at 24 h [4]: 77.2 µM

Structure (SMILES)	MIC [2] [µg/mL]	also measured
CC(C)CCO[C@@H]1C=C([C@H](O)c2ccc([N+](=O)[O-])cc2[N+](=O)[O-])C(=O)[C@@H](COC(=O)C(C)(C)C)O1	6.25 (≈ 12.6 µM)	
CC(C)CCO[C@@H]1C=C([C@H](O)c2ccc(C#N)cc2)C(=O)[C@@H](COC(=O)C(C)(C)C)O1	6.25 (≈ 14.6 µM)	
CO[C@@H]1C=C([C@H](O)c2ccc(C#N)cc2)C(=O)[C@@H](COC(=O)C(C)(C)C)O1	12.5 (≈ 33.5 µM)	
CO[C@@H]1C=CC(=O)[C@@H](COC(C)=O)O1	6.25 (≈ 31.2 µM)	
CC(C)CO[C@@H]1C=C([C@H](O)c2ccc(C#N)cc2)C(=O)[C@@H](COC(=O)C(C)(C)C)O1	6.25 (≈ 15 µM)	
CC(C)O[C@@H]1C=CC(=O)[C@@H](COC(=O)C(C)(C)C)O1	3.12 (≈ 11.6 µM)	Selectivity Index [3]: 1.09; CC50 at 24 h [4]: 12.5 µM
CCCCCO[C@@H]1C=CC(=O)[C@@H](COC(=O)C(C)(C)C)O1	1.56 (≈ 5.23 µM)	Selectivity Index [3]: 1.41; CC50 at 24 h [4]: 7.38 µM
CC(C)(C)O[C@@H]1C=CC(=O)[C@@H](COC(=O)C(C)(C)C)O1	6.25 (≈ 22 µM)	
CC(=O)OC[C@H]1O[C@H](OC(C)(C)C)C=CC1=O	6.25 (≈ 25.8 µM)	
CCCCCCO[C@@H]1C=CC(=O)[C@@H](COC(=O)C(C)(C)C)O1	3.12 (≈ 10 µM)	Selectivity Index [3]: 0.48; CC50 at 24 h [4]: 4.8 µM
CC(C)CO[C@@H]1C=CC(=O)[C@@H](CO)O1	12.5 (≈ 62.4 µM)	
CC(C)CCO[C@@H]1C=CC(=O)[C@@H](COC(=O)C(C)(C)C)O1	0.78 (≈ 2.61 µM)	Selectivity Index [3]: 13.5; Growth_index [5]: 10; CC50 at 24 h [4]: 36 µM; Growth_index [6]: 10; MIC [7]: 0.78 µg/mL (≈ 2.61 µM)
CC(=O)OC[C@H]1O[C@H](OCCC(C)C)C=C([C@H](O)c2ccc([N+](=O)[O-])cc2)C1=O	3.12 (≈ 7.67 µM)	Selectivity Index [3]: 1.8; CC50 at 24 h [4]: 14.3 µM
COc1ccc(O[C@@H]2C=CC(=O)[C@@H](CO)O2)cc1		Activity [8]: inactive
CC(C)CCO[C@@H]1C=C[C@H](O)[C@@H](CO)O1		Activity [1]: inactive
CC(C)CCO[C@@H]1C=CC(=O)[C@@H](CO[Si](C)(C)C(C)(C)C)O1	12.5 (≈ 38 µM)	
CO[C@@H]1C=CC(=O)[C@@H](COC(=O)C(C)(C)C)O1	6.25 (≈ 25.8 µM)	
CC(C)(C)O[C@@H]1C=CC(=O)[C@@H](CO)O1	25 (≈ 125 µM)	
CCCCCCCCCCO[C@@H]1C=C([C@H](O)c2ccc(C#N)cc2)C(=O)[C@@H](COC(=O)C(C)(C)C)O1	12.5 (≈ 25 µM)	
Cc1ccc(S(=O)(=O)OC[C@H]2O[C@H](OC(C)C)C=C([C@H](O)c3ccc([N+](=O)[O-])cc3)C2=O)cc1	6.25 (≈ 12.7 µM)	
CCCCCCCCCCO[C@@H]1C=C([C@H](O)c2ccc([N+](=O)[O-])cc2)C(=O)[C@@H](COC(C)=O)O1	25 (≈ 52.4 µM)	
CC(C)O[C@@H]1C=C([C@H](O)c2ccc(C#N)cc2)C(=O)[C@@H](COC(=O)C(C)(C)C)O1	6.25 (≈ 15.6 µM)	
